Source: ChEMBL document CHEMBL4480411, “Discovery of Second Generation RORγ Inhibitors Composed of an Azole Scaffold” (J Med Chem, 2019)

How the values were obtained:
[1] = molecular target: T1, Nuclear receptor ROR-gamma (Homo sapiens, UniProt P51449); assay: Inhibition of human GAL4-fused RORgamma LBD transcriptional activity expressed in CHOK1 cells after 2 days by luciferase reporter gene assay; format: cell-based
T1 sequence (P51449 whole entry): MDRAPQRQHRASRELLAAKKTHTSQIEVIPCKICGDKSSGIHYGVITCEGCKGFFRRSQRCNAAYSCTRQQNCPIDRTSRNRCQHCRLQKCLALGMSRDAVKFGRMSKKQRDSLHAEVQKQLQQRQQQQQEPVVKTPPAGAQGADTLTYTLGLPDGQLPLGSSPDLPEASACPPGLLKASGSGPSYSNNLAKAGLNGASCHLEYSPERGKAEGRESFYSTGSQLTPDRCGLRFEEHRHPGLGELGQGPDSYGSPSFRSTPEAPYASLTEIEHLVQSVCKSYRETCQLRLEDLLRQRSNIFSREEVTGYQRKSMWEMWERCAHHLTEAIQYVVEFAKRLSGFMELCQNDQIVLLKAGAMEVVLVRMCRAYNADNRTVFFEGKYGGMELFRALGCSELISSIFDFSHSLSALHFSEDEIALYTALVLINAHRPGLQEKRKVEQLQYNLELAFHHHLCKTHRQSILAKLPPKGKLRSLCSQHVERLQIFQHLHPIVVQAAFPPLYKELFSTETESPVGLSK

[2] = Lipophilicity, log D of the compound; format: physicochemical; conditions: octanol/water
[3] = Stability in human liver microsomes assessed as compound remaining after 60 mins; format: ADME, Microsome; conditions: read-out: Stability
Outline: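 Human liver microsomes incubated with compound for 60 minutes; value reported as % of compound remaining.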

[4] = Apparent permeability in human Caco2 cells; format: ADME, cell-based; conditions: Caco-2

Row | Compound | EC50 [1] [nM] | logD [2] | remaining at 1 h [3] [%] | Papp [4] [×10⁻⁶ cm/s]
1 | CC(C)(C)C(F)(F)c1cc(-c2onc([C@@H](CCC(=O)O)CC(=O)Nc3ccc(F)cc3Cl)c2C2CC2)no1 | 6 | 4 | 90 | –
2 | Cc1ccc(NC(=O)C[C@H](CCC(=O)O)c2noc(-c3cc(C(F)(F)C(C)C)on3)c2C2CC2)c(Cl)c1 | 7 | 4 | 74 | –
3 | Cc1ccc(NC(=O)CC(CCC(N)=O)c2nnc(CCCC(C)C)n2C2CC2)c(C)c1 (racemic) | 16000 | 3.4 | 44 | 0.8
4 | Cc1ccc(NC(=O)C[C@H](CCC(=O)[O-])c2noc(-c3cc(CC(C)C)on3)c2C2CC2)c(Cl)c1.[Na+] | 14 | 3.9 | 74 | 36
5 | Cc1ccc(NC(=O)C[C@H](CCC(=O)[O-])c2noc(-c3cc(CC(C)C)no3)c2C2CC2)c(Cl)c1.[Na+] | 12 | 3.8 | 54 | 28
6 | Cc1ccc(NC(=O)C[C@H](CCC(=O)[O-])c2noc(-c3cnc(CC(C)C)s3)c2C2CC2)c(Cl)c1.[Na+] | 17 | 3.8 | 54 | 34
7 | Cc1ccc(NC(=O)C[C@H](CCC(=O)[O-])c2noc(-c3ncc(CC(C)C)s3)c2C2CC2)c(Cl)c1.[Na+] | 120 | 4 | 82 | 28
8 | Cc1ccc(NC(=O)CC(CCO)c2nnc(CCCC(C)C)n2C2CC2)c(C)c1 (racemic) | 440 | 3.5 | 21 | 11
9 | CC(=O)NCCC(CC(=O)Nc1ccc(C)cc1C)c1nnc(CCCC(C)C)n1C1CC1 (racemic) | 11000 | 3.5 | 39 | 1.3
10 | CC(=O)N1C[C@H](C(=O)Nc2ccc(C)cc2C)[C@@H](c2nnc([C@H]3C[C@@H](CC(C)C)C3)n2C2CC2)C1 | – | 4.3 | 61 | 20
11 | Cc1ccc(NC(=O)C[C@H](CCC(=O)[O-])c2noc(-c3noc(CC(C)C)n3)c2C2CC2)c(Cl)c1.[Na+] | 62 | 3.6 | 90 | 25
12 | Cc1ccc(NC(=O)C[C@H](CCC(=O)O)c2noc(-c3cc(C(F)(F)CC(C)C)on3)c2C2CC2)c(Cl)c1 | 8 | 4.4 | 78 | –
13 | Cc1ccc(NC(=O)C[C@H](CCC(=O)O)c2noc(-c3cc(CC(C)(C)C)on3)c2C2CC2)c(Cl)c1 | 7 | 4.2 | 84 | –
14 | Cc1ccc(NC(=O)CC(CCN(C)C)c2nnc(CCCC(C)C)n2C2CC2)c(C)c1 (racemic) | 19000 | 3.3 | 85 | 0.8
15 | Cc1ccc(NC(=O)CC(CCN)c2nnc(CCCC(C)C)n2C2CC2)c(C)c1 (racemic) | > 20000 | 3.1 | 88 | 0.2
16 | Cc1ccc(NC(=O)C[C@H](CCC(=O)O)c2noc(-c3cc(C(F)(F)C(C)(C)C)on3)c2C2CC2)c(Cl)c1 | 6 | 4.3 | 77 | –
17 | Cc1ccc(NC(=O)CC(CCC(=O)N(C)C)c2nnc(CCCC(C)C)n2C2CC2)c(C)c1 (racemic) | 2700 | 3.8 | 45 | 7
18 | CC(C)(C)C(F)(F)c1cc(-c2onc([C@@H](CCC(=O)O)CC(=O)Nc3ccc(Cl)cc3F)c2C2CC2)no1 | 7 | 4.2 | 107 | –
19 | CNC(=O)CCC(CC(=O)Nc1ccc(C)cc1C)c1nnc(CCCC(C)C)n1C1CC1 (racemic) | 6400 | 3.5 | 65 | 1.5
20 | Cc1ccc(NC(=O)CC(CCC(=O)O)c2nnc(CCCC(C)C)n2C2CC2)c(C)c1 (racemic) | > 20000 | 2.9 | 91 | 0.2
21 | Cc1ccc(NC(=O)C[C@H](CCC(=O)[O-])c2noc(-c3csc(CC(C)C)n3)c2C2CC2)c(Cl)c1.[Na+] | 3800 | 3.8 | 82 | 34
22 | Cc1ccc(NC(=O)C[C@H](CCC(=O)[O-])c2noc(-c3nnc(CC(C)C)s3)c2C2CC2)c(Cl)c1.[Na+] | 56 | 3.4 | 78 | 10
23 | Cc1ccc(NC(=O)C[C@H](CCC(=O)O)c2noc(-c3cc(CCC(C)C)on3)c2C2CC2)c(Cl)c1 | 8 | 4.3 | 79 | –
24 | Cc1ccc(NC(=O)C[C@H](CCC(=O)O)c2noc(-c3ccc(CC(C)C)cc3)c2C2CC2)c(Cl)c1 | 44 | 4.8 | 80 | 16
25 | CCN(c1ccc(C(O)(C(F)(F)F)C(F)(F)F)cc1)S(=O)(=O)c1ccc([N+](=O)[O-])cc1 | 190 | – | – | –
26 | Cc1ccc(NC(=O)C[C@H](CCC(=O)[O-])c2noc(-c3ncc(CC(C)C)o3)c2C2CC2)c(Cl)c1.[Na+] | 660 | 3.7 | 75 | 32
27 | Cc1ccc(NC(=O)CCc2nnc(CCCC(C)C)n2C2CC2)c(C)c1 | – | 3.9 | 27 | 36
